Source: BindingDB's records for doi:10.1021/jm300138g (Neuraxon, 2012)

Molecular target: Sodium-dependent noradrenaline transporter (Homo sapiens, UniProt P23975)
Assay: Displacement of [3H]nisoxetine from human NET expressed in CHO cells after 120 mins by scintillation counting
Summary of the method: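 Membranes from hNET-transfected CHO cells (20 μg protein) incubated 120 min at 4 °C with 1 nM [3H]nisoxetine in 50 mM Tris-HCl pH 7.4, 120 mM NaCl, 5 mM KCl. Nonspecific binding defined with 1 μM desipramine. Filtered on PEI-soaked GF/B and counted.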

Chain of Sodium-dependent noradrenaline transporter (P23975 whole entry): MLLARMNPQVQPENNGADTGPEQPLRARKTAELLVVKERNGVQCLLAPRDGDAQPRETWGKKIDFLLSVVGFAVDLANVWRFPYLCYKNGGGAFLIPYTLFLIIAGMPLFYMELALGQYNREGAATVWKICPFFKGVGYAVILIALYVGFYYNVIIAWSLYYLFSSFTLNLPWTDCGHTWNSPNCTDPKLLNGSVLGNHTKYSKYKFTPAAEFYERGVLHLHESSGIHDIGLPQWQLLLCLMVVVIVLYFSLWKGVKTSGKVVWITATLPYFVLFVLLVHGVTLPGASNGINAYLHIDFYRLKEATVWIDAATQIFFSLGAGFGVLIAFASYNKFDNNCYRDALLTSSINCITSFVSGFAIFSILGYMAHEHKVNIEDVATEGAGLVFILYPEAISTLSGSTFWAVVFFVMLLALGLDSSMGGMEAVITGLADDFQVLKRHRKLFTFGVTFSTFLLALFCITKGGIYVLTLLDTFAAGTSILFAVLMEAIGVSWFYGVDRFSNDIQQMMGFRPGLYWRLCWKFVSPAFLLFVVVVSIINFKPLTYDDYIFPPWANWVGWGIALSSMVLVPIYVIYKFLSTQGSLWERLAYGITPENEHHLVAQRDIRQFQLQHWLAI

## CN(C)C1CC=C(c2c[nH]c3ccc(N=C(N)c4cccs4)cc23)CC1 (stereo unspecified)
  IC50: 550 nM
